Data: ChEMBL document CHEMBL4513216, “Probing the Open Global Health Chemical Diversity Library for Multistage-Active Starting Points for Next-Generation Antimalarials” (ACS Infect Dis, 2020)

Assay: Toxicity liver stage against HepG2, at 10uM
Assay type: cell-based
Set-up: test concentration 10 uM, cell line HepG2-A16-CD81EGFP
Conditions: human, HepG2-A16-CD81EGFP cells; read-out: INHIBITION
Outline: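 Uninfected HepG2-A16-CD81EGFP cells, 3 × 10^3 per well, 1536-well, plated on prespotted compound at 10 μM final, parasite-free screening media added to match infected plates; puromycin 10 μM positive, DMSO 0.5% negative; run in parallel with 48 h PbLuc assay at 37 °C, 5% CO2; viability by CellTiter-Glo luminescence, normalized to controls.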

SMILES | cytotoxicity at 10 µM [%]
CCS(=O)(=O)N1CCc2ccc(NC(=O)Nc3cccc(F)c3)cc21 | 38.4
CC1=C(C#N)C(=O)N(C)C(=O)/C1=C\C1=Cc2ccccc2OC1 | -39.4
Cc1nc(NC(=O)c2c(-n3cnnn3)sc3c2CCCC3)sc1C | 2.03
Cc1cnc(NC(=O)c2csc(NC3CCCC3)n2)s1 | 45.8
CCCc1cc(=O)[nH]c(-n2nc(C3CC3)cc2N)n1 | 31.3
CC(C)c1cc(=O)[nH]c(-n2nc(C3CC3)cc2N)n1 | 33.9
Cc1cs/c(=N/C(=O)c2csc(NCC(C)C)n2)[nH]1 | 22.9
Cc1[nH]/c(=N\C(=O)c2csc(NCC(C)C)n2)sc1C | 47.4
Cc1cc(CN2CCc3nc(N4CCOCC4)nc(O)c3CC2)c(C)s1 | 6.3
CC(C)(C)n1nnnc1CN(Cc1ccccc1)Cc1ccccc1Cl | 8.56
Cn1cncc1CN1CCCC1c1cncc(Oc2ccc(Cl)cc2)n1 (centres undefined) | 11
COc1ccc(CN2CCOC(CCc3ccnc(N)c3)C2)cc1 (centres undefined) | 13.3
CN(C)S(=O)(=O)N1CCCC(c2cccc(Cc3ccc(F)cc3)n2)C1 (centres undefined) | 38.9
COC1CCN(c2ccc(NC(=O)C3CC3)cc2C(F)(F)F)CC1 | 39.5
Cc1cnn(C2CN(c3ccccc3S(=O)(=O)C(F)(F)F)C2)c1 | 11.5
Cc1cnn(CC(C)NCc2cc(=O)n3ccccc3n2)c1 (centres undefined) | -5.3
Cc1c(Cl)cccc1OCC(=O)NC1(C#N)CCSC1 (centres undefined) | 37.8
Cc1sc(NC(=O)CN2CCCC(c3ncc[nH]3)C2)c(C)c1C (centres undefined) | 28.1
COCCN(CCOC)C(=O)c1cnn(C)c1C | -149
CCN(CC(C)C#N)C(=O)CNc1ccc(C(N)=O)c(C)c1 (centres undefined) | 8.54
COc1cc(C(=O)NS(=O)(=O)c2cc(Cl)sc2Cl)ccc1OC(F)F | -13.9
CC(C)Oc1ccc(NCc2ccc([S+](C)[O-])cc2)c(F)c1 (centres undefined) | 22.4

SMILES | cytotoxicity at 10 µM [%]
COc1cc2c(nn1)CCN(Cc1nnc(Cc3ccccc3)o1)C2 | 4.25
CCCn1nc2c(cc1=O)CN(c1ncnc3ccsc13)CC2 | 49.5
Cc1ccc(N2CCCN(C(=O)c3cn(C)c4ccccc34)CC2)nn1 | -9.53
N#Cc1c(Cl)nsc1NCc1cccnc1OCC(F)(F)F | 25.5
Cc1ccsc1C(=O)Nc1ccc(N2CCC(O)CC2)c(C#N)c1 | 33.2
CCc1nc(CNc2cc(Cl)ccc2OCC2CCCO2)no1 (centres undefined) | 8.84
COc1ccccc1C1(CNc2nnc(C)c(C)c2C#N)CCCC1 | 34.4
CN(Cc1noc(C(C)(C)C)n1)Cc1ccccc1N1CCCCC1 | -4.73
NC(=O)c1ccc(N2CCCCC2)c(NC(=O)c2cc(F)ccc2F)c1 | 7.57
O=C(C1CC1)N1CCC(Oc2ccccc2Cl)CC1 | 25.6
Brc1ccc(-c2nnc(CN(Cc3cccs3)CC3CCCO3)o2)s1 (centres undefined) | 23.2
CCn1nc2c(cc1=O)CN(c1ncnc3ccsc13)CC2 | 49.6
CC(C)n1nc2c(cc1=O)CN(c1ncnc3ccccc13)CC2 | 52.2
Cc1cn2c(n1)C(CNCC1=Cc3ccccc3OC1)CCC2 (centres undefined) | 27.7
Cc1nc(C)c(C(=O)NCc2nc3cccc(C)c3n2C)o1 | 40.1
Cc1ccc(-c2nc(CSCCC(=O)NC(N)=O)co2)c(C)c1 | -6.4
Cc1cc(C2CCCN(CCc3ccc4c(c3)CCO4)C2)n[nH]1 (centres undefined) | -7.66
CNC(=O)c1cccnc1N1CCC(Oc2ccc(F)cc2)CC1 | 3.41
Cc1cc(CNc2ccnn2CC(C)C)ccc1-n1cncn1 | 24
O=C(c1ccc(Br)o1)N1CCN(Cc2ccc(OC(F)(F)F)cc2)CC1 | 21.7
COc1cc(N2CCC3(CC2)CN(CCO)c2ccccc23)ncn1 | 19.7
Cn1cc(CN2CCc3ccc(=O)n(CC4CC4)c3CC2)cn1 | 3.24

SMILES | cytotoxicity at 10 µM [%]
COC[C@@]12CCO[C@@H]1CCN(C(=O)C1CC(F)(F)C1)C2 | -97.4
Cc1ccc(C(=O)N2CCc3c(COCC4CC4)cncc3C2)o1 | -74.2
CCCn1cc(-c2ccnc(NC3CCc4ccccc4C3)n2)c(C)n1 (centres undefined) | 81.3
OCC1(Cc2ccccc2F)CCCN(c2ccc3ccccc3n2)C1 (centres undefined) | 22.7
Cc1cnc(C)c(Oc2ccc(Cl)c(CN3CCCC3)c2Cl)n1 | 2.61
Cc1nnc(CN2C[C@H](NC(=O)C3CCOCC3)[C@@H](C(C)C)C2)s1 | -3.41
CN1CCN(CCc2ncnn2-c2ccc3c(c2)OCO3)CC1 | -0.00326
CNc1nc(C)cc(NCc2cc(C)cc3c(C)c(C)[nH]c23)n1 | -30.2
CCS(=O)(=O)NCc1cccnc1N1CCCC(O)C1 (centres undefined) | 1.91
Cc1nc(N)ncc1C(=O)N1CCCC(CCc2ccc(F)cc2)C1 (centres undefined) | -8.3
Cc1ncnc(N2CCCN(c3nc4ccccc4s3)CC2)c1C | 55.5
Fc1ccc(N2CCCN(c3ccc(Cn4ccnc4)cn3)CC2)cc1 | 26.2
CN(C)CC1(O)CCCN(C(=O)Cn2ccc3ccccc32)CC1 (centres undefined) | -1.96
O=C(O)CSc1nnc(-c2cn[nH]c2)n1-c1ccccc1C(F)(F)F | 1.2
CCc1cnc(N)nc1NC(C)c1ccc(C)c(C)c1 (centres undefined) | 21.3
COc1ccc(CN(CC2CCCO2)c2nc3c(s2)c(C)nn3C)cc1 (centres undefined) | 11.4
Cc1nc2c(c(NCC(O)C(F)(F)F)n1)CCNCC2 (centres undefined) | 5.37
Cn1ncnc1-c1ccnc(NCCCc2ccncc2)n1 | -1.41
COc1cc(Oc2ncccc2C(F)(F)F)ccc1CN1CCCC1 | 38.8
OC1CCN(c2ccnc(NCCc3ccccc3Cl)n2)C1 (centres undefined) | 39.3
Cc1cc2c(N3CCC(N(C)Cc4nccs4)CC3)ncnc2s1 | 45
COc1cccc(C2CCN(c3ccc4cc[nH]c4n3)C2)c1OC (centres undefined) | 50.2

SMILES | cytotoxicity at 10 µM [%]
CN1CC2(CCN(C(=O)c3ccc4c(=O)n(C)cnc4c3)C2)OC1=O (centres undefined) | 2.41
Cc1c(CN2CCCC(C(=O)c3ccc(C(C)(C)C)cc3)C2)cnn1C (centres undefined) | 10.4
NCC1Cc2cccc(-c3nccc(N4CCC(O)CC4)n3)c2O1 (centres undefined) | -14.9
N[C@@H]1c2ccccc2C2(CCN(c3cccc(C(F)(F)F)n3)CC2)[C@H]1O | 0.243
Cc1noc(-c2ccnc(Oc3ccc(CN4CCCC4)cc3F)c2)n1 | 15.7
Cc1ccc(CN2CCN(C(=O)c3ccc(Br)o3)CC2)cc1 | 1.16
Cc1sc2nc(CCN)nc(N3CC(N4CCCCC4)C3)c2c1C | -21.9
CCC(NC(=O)C1CCN(S(C)(=O)=O)CC1)c1ccc(C)cc1C (centres undefined) | -10.6
O=C1CC(c2ccc3c(c2)OCO3)c2cnn(C3CCCC3)c2N1 (centres undefined) | 24.3
CCCn1cc(S(=O)(=O)N[C@H]2CN(CCO)C[C@@H]2C2CC2)cn1 | -11.3
NC(=O)CCn1cc(CNCCCc2ccccc2O)c2ccccc21 | 8.92
OCC1CCCCN1c1ccc(-c2nc(-c3ccccc3F)no2)cn1 (centres undefined) | 51.2
Cc1cc(SCC(=O)O)nc2nn(CC(F)F)c(C)c12 | 45.5
Cc1cccc(-c2noc(CN3CC(n4cc(C)cn4)C3)n2)c1 | -8.8
Cc1noc(NC(=O)c2ccc(OC(F)(F)F)cc2)n1 | 33.5
Cc1noc(NC(=O)c2ccc(Br)cc2)n1 | 32.9
CC(C)Cc1ccc(S(=O)(=O)Nc2ccc(=O)n(C)c2)cc1 | 46.3
c1cnc(-c2nc(CN3CCOC(Cn4cncn4)C3)cs2)nc1 (centres undefined) | -15.2
Cc1nc2cc(C3CCN(Cc4cccc(F)c4F)C3)nn2c(O)c1C (centres undefined) | 0.333
Cc1ccc(CN(Cc2ncc[nH]2)C2CC(C)(C)NC(C)(C)C2)o1 | -15.2
Cc1ccc(N(CC(=O)c2ccc(Br)cc2)C2=NCCCCC2)cc1 | 36.5
Cc1ccc(CN(CCCn2ccnc2)Cc2c(F)cccc2F)s1 | 2.76

SMILES | cytotoxicity at 10 µM [%]
COc1ccc(F)c(CN(CCCn2ccnc2)Cc2ccc(C)s2)c1 | -7.14
COc1ccc(C)cc1CN1CCC(c2cc3ncccc3cn2)CC1 | 20.5
CN1CCC2(COCCN(Cc3cccc(C#N)c3)C2)C1 (centres undefined) | 0.0422
COCCNC(=O)C1CN(Cc2ccncc2)Cc2ccnn2C1 (centres undefined) | -83
Clc1ccc(-c2ccc(C3CNCCO3)nc2)cc1 (centres undefined) | -5.86
Cn1ccnc1CN1CCC2(CC1)CN(c1ccccn1)CCO2 | -0.335
CN(C)C[C@]12COC[C@H]1CN(Cc1ccccn1)C2 | 5.89
O=C([C@H]1C[C@H]2OCC[C@H]2N(Cc2ccoc2)C1)N1CCCCO1 | -73.2
COc1ccc(CN2CCO[C@H]3[C@H](OCc4ccncc4)CC[C@@H]32)cc1 | -30.9
CCS(=O)(=O)N1CCc2c(CN3CCOCC3)cncc2C1 | 4.35
COc1cc(N2CCC3(CCN(Cc4nccs4)CC3)C2)ncn1 | -36
Cc1ccc(CN2CC[C@@H]3[C@@H]2CCN3C(=O)Cc2cccs2)o1 | -119
Cc1nc(CN2CCN3C[C@H](Oc4cncnc4)C[C@H]3C2)cs1 | -81.4
Fc1cccc(N2CCCC3(CN(Cc4nccs4)CCO3)C2)c1 (centres undefined) | -58.2
COc1cc(N2CCC3(CCN(Cc4csc(C)n4)C3=O)C2)ncn1 (centres undefined) | -104
Cc1noc(C)c1CN1CCC[C@]2(C[C@@H](Oc3ccccn3)CO2)C1 | -67.1
Cc1cc(CN2C[C@@H]3CN(C(=O)c4cccn4C)CCO[C@@H]3C2)no1 | -148
Cc1nc([C@H]2C[C@@H]3CCN(Cc4scnc4C)C[C@H]3O2)no1 | -129
O=C1CC(c2ccncc2)C2(CCN(CCc3ccccc3)CC2)N1 (centres undefined) | -1.58
Cc1cnc(N2CCc3c(CNc4ccnc(C)n4)cncc3C2)nc1 | -39.1
FC1(F)CCN(Cc2ccncc2)CC12CCN(c1cccnc1)C2 (centres undefined) | -94.8
